# Source: PubChem BioAssay (Johns Hopkins Ion Channel Center)
# RGS4 inh = human RGS4 inhibition; P49798; HEK293 M3R/RGS4 inducible, Fluo-4 calcium flux; hits give high values; triggered by carbachol at its EC20; B-score at 10 µM; 0.45% of 310,000 active; AID 463165;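 active means B-score, a plate-corrected calcium signal, over three deviations above library mean, with baseline fluorescence within five deviations of library mean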;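 further: RGS4 expression induced by doxycycline in cells with stable M3 receptor; B-score is computed from the integrated fluorescence ratio over baseline after carbachol; higher B-score means a larger calcium signal and so more RGS4 inhibition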
# Target sequence (P49798 whole entry, looked up): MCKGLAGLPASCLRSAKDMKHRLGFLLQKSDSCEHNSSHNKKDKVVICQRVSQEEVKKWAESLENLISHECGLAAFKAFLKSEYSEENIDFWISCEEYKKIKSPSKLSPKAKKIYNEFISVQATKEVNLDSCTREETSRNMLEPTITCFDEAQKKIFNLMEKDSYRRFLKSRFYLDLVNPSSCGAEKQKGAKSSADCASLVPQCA
# MrgX1 antag = blocks BAM8-22 activation of human MrgX1 receptor; B-score at 10 µM; MRGX1-HEK293 calcium flux, Fluo-4, BAM8-22 antagonism; hits give low values; 1.3% of 310,000 active; AID 588676; Q96LB2;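 active means calcium-response B-score plate-corrected more than 3 library SD below zero, starting fluorescence within 5 deviations, no agonist response on first addition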;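 further: peak minus trough fluorescence over baseline after final BAM8-22 challenge near maximal dose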
# Target sequence (Q96LB2 whole entry, looked up): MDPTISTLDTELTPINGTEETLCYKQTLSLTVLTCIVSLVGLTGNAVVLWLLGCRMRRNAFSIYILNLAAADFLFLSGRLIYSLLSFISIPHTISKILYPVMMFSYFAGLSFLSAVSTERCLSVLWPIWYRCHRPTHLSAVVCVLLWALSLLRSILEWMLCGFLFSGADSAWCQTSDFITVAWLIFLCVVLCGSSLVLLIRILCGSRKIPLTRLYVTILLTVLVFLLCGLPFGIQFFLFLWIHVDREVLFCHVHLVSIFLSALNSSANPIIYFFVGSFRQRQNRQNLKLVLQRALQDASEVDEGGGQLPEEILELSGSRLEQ
# RGS4 act = potentiators or activators of RGS4. B-score at 10 µM. AID 463111. HEK293 M3R/inducible RGS4, carbachol calcium flux Fluo4; hits give low values. 0.92% of 310,000 active;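 active means B-score of the integrated calcium signal more than 4 SD below the library mean, with starting fluorescence not abnormally high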;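 further: negative B-score means reduced calcium response which marks RGS4 activation or potentiation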
#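 Detection: kinetic calcium fluorescence imaging with Fluo4-AM dye, 2 µM / Material: HEK293 cells with stable M3R and inducible RGS4 / Schedule: recording 10 s baseline at 1 Hz, 100 s post-agonist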
# MrgX1 agonist = activates human MrgX1 receptor signaling; Q96LB2; MrgX1-HEK293 cells, Fluo-4 calcium fluorescence, agonist mode; hits give high values; B-score at 10 µM; 0.44% of 310,000 active; AID 588627;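 active means calcium response B-score plate-corrected fluorescence ratio at least 3 library SD, with starting fluorescence B-score inside 5 SD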
#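 Material: HEK293 cells stably expressing human MrgX1 receptor | Quantity: 15,000 cells per well | Times: Cells plated overnight, dye loaded 0.5 h 37 °C, 0.5 h room temperature | Measured by: Kinetic Fluo-4 NW fluorescence of intracellular calcium | Control set: Positive and negative controls per plate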
# MrgX1 allo act = human MrgX1 positive allosteric modulation, primary screen | Q96LB2 | 0.63% of 310,000 active | MrgX1-HEK293, Fluo-4 calcium flux, FDSS; hits give high values | B-score at 10 µM;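 active means plate-corrected calcium response at least 3 library SD above typical, normal starting fluorescence, not activating the receptor alone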;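 further: compound read alongside a low EC10 to EC30 dose of BAM8-22 agonist; peak minus trough fluorescence over baseline measured at the second addition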
# RGS4 block valid = RGS4 inhibitor validation | shares compounds with RGS4 inh | 65% of 1,700 active | HEK293 M3R/RGS4, carbachol calcium Fluo-4 fluorescence; carbachol added at its EC20; 0 = buffer wells, 100 = carbachol control | calcium response, % at 10 µM;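 active means duplicate-averaged calcium response above the buffer-only control mean plus 5 SD of those controls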;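 further: integrated fluorescence ratio F max minus min over baseline F0; higher response in RGS4-induced cells means RGS4 inhibition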
# M3R Ca ctr = checks RGS4 inhibitor effects in non-induced HEK293 M3R cells; shares compounds with RGS4 inh; carbachol calcium Fluo-4; submaximal (EC20) carbachol stimulus; buffer wells 0%, carbachol control wells 100%; activity (percent), % at 10 µM; 20% of 1,900 active; call rule not given here;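 further: RGS4 induction absent so cells express M3R without RGS4; higher means more calcium signal and flags a non-specific hit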
# RGS4 inh ctr2 = signal in non-induced cells without carbachol, RGS4 inhibitor counter-screen; shares compounds with RGS4 inh; HEK293 M3R/RGS4 non-induced, Fluo-4 calcium, no carbachol; normalised: buffer wells 0%, carbachol wells 100%; AID 493001; 22% of 1,900 active; calcium response (agonist-mode artifact), % at 10 µM;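 active means duplicate-averaged calcium rise in uninduced cells above buffer wells' mean plus 5 SD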
# Active calls of the source: *; i = inactive; / = no result given. Hits are enriched below; roughly 3.5% of the tested compounds scored in any of these assays.
SMILES,RGS4 inh,MrgX1 antag,RGS4 act,MrgX1 agonist,MrgX1 allo act,RGS4 block valid,M3R Ca ctr,RGS4 inh ctr2
O=C(N/N=C/c1c[nH]c2ccccc12)C1CC1(c1ccccc1)c1ccccc1 (stereo not drawn),i,i,i,i,i,/,/,/
O=C(O)c1ccc2c(=O)n3c(nc2c1)/C(=C/c1ccc(Cl)cc1Cl)CC3,19*,i,i,i,i,24%*,i,i
O=C(CSc1ncnc2c1nnn2Cc1ccccc1F)N1CCN(c2ccccc2)CC1,i,/,i,/,/,/,/,/
Cn1ccnc1Sc1ccc(C(N)=O)cc1[N+](=O)[O-],i,i,i,i,i,/,/,/
Nn1c(=O)[nH]c2c([nH]c3ccccc32)c1=O,5.9*,i,i,i,i,i,i,i
CCn1cc([N+](=O)[O-])c(C(=O)N2N=C(c3ccc(O)c(OC)c3)CC2c2ccccc2O)n1 (stereo not drawn),i,i,i,i,i,/,i,i
Cc1cc2c(=O)oc(-c3ccccc3Br)nc2s1,i,/,i,/,/,/,/,/
CNC(=S)N(CCO)Cc1cc2cc3c(cc2[nH]c1=O)OCCO3,i,i,i,i,i,/,/,/
O=C(/C=C/NNC(=O)c1ccccc1)c1ccccc1,i,i,i,i,i,/,i,i
N#CC1=C2N=C(N)c3ccccc3N2C2=C(C(=O)CCC2)C1c1cccc(Cl)c1 (stereo not drawn),i,i,i,i,i,/,38%*,28%*
Cc1[nH]n(-c2ccccc2)c(=O)c1C(C[N+](=O)[O-])c1ccc(Cl)cc1 (stereo not drawn),10*,i,i,32*,i,28%*,i,11%*
COCCNC(=O)c1cn(Cc2c(F)cccc2Cl)nn1,i,i,i,i,i,/,i,i
COc1cc(C(=O)Nc2cccc3cccnc23)cc(OC)c1OC,i,i,i,i,i,i,i,i
O=c1nc(N2CCCCC2)nc(Nc2ccccc2)[nH]1,i,i,i,i,i,i,i,i
COc1ccc(C2=NN(CN3C(=O)C(=O)c4ccccc43)C(c3ccc(C)cc3)C2)cc1 (stereo not drawn),6.7*,i,i,i,i,18%*,i,i
Cc1ccc(-c2cc(-c3ccccc3)nc(N)c2C#N)o1,i,i,i,i,i,i,i,i
CCCCC1=CC2=C(c3ccco3)C(=O)C(C)(OC(=O)c3ccc(OC)cc3)C(=O)C2=CN1CCc1ccccn1 (stereo not drawn),i,i,i,i,i,/,48%*,i
CCOC(=O)C1CCN(C(c2cc3ccc(C)c(C)c3[nH]c2=O)c2nnnn2C2CCCCC2)CC1 (stereo not drawn),i,i,i,i,i,i,i,19%*
Clc1ccc(OCCCN2CCCC2)cc1Cl,i,i,i,i,i,/,/,/
Cc1onc(-c2c(Cl)cccc2Cl)c1C(=O)N1CCOCC1,i,i,i,i,i,/,/,/
CCCCn1c(/N=C/c2c[nH]c3ccccc23)nc2ccccc21,i,i,i,i,i,/,i,i
CCOCCCNC(=O)CN1C(=O)COc2ccc(S(=O)(=O)N3CCCCCC3)cc21,i,i,i,i,i,i,i,i
CN(Cc1ccccc1)C(=O)c1cc2ccccc2o1,i,i,i,i,i,/,/,/
COc1ccc(NC(=O)N2CCNC(=O)C2CC(=O)Nc2ccc(F)cc2)cc1 (stereo not drawn),i,i,i,i,i,i,i,i
CCOC(=O)c1ccccc1NC(=O)c1cn(-c2ccc(C)c(C)c2)c(=O)c2ccccc12,i,i,i,i,i,/,/,/
SMILES,RGS4 inh,MrgX1 antag,RGS4 act,MrgX1 agonist,MrgX1 allo act,RGS4 block valid,M3R Ca ctr,RGS4 inh ctr2
COc1ccc(/C(O)=C/C(=O)C(=O)NNC(=O)c2ccccc2)cc1,i,i,i,i,i,/,/,/
CCc1ccc2c(CN3CCC(C(=O)OC)CC3)cc(=O)oc2c1,7.2*,i,i,i,i,13%*,i,i
O=C(NC(C(=O)c1ccccc1)N1CCOCC1)c1ccccc1 (stereo not drawn),i,i,i,i,i,/,/,/
O=C1c2[nH]nc(-c3ccccc3O)c2C(c2ccccc2)N1Cc1ccco1 (stereo not drawn),12*,i,i,i,i,6.0%*,i,i
O=C1CCCN1CCCNS(=O)(=O)c1ccc(Br)cc1,i,i,i,i,i,/,/,/
COc1ccc(N2C(=O)CC(N3CCN(S(=O)(=O)c4c(F)cccc4F)CC3)C2=O)cc1OC (stereo not drawn),6.8*,i,i,i,i,9.0%*,i,i
CC(C)c1ccc(C(C)NC(=S)NC2CCCCC2)cc1 (stereo not drawn),i,i,i,i,i,/,/,/
O=C(NC(Nc1nc2ccc([N+](=O)[O-])cc2s1)(C(F)(F)F)C(F)(F)F)c1cccnc1,i,i,i,i,i,/,/,/
COc1ccccc1N1CCN(C(=O)c2cc(-c3ccccc3O)on2)CC1,i,i,i,i,i,/,/,/
CC(C)(C)OC(=O)N1CCC(c2cc(-c3cccs3)n[nH]2)CC1,5*,i,i,i,i,17%*,i,i
COc1ccc(Cc2noc(CN3CCN(C4CCc5ccccc5C4)CC3)n2)cc1OC (stereo not drawn),i,i,i,i,i,/,/,/
CC1CCCCN1Cc1c(O)ccc2c(=O)c(-c3nc4ccccc4s3)c(N)oc12 (stereo not drawn),12*,i,i,i,i,10%*,i,i
c1ccc2c(N3CCCCC3)nc(N3CCCC3)nc2c1,i,i,i,i,i,/,/,/
COc1ccc(C)cc1NC(=O)C(=O)NCc1ccncc1,i,i,i,i,i,i,i,i
O=C(CN1C(=O)NC2(CCCC2)C1=O)N1CCN(S(=O)(=O)c2ccc(Cl)cc2)CC1,i,i,i,i,i,/,/,/
Cc1nn(C)c(Oc2ccccc2)c1CCNC(=O)CC(C)C,i,i,i,i,i,/,/,/
N#CCc1ccc(NC(=O)Nc2cccc(Cl)c2)cc1,i,i,i,i,i,/,/,/
CCOC(=O)C1=C(C)NC(C)=C(C(=O)OC)C1c1cccc(Cl)c1Cl (stereo not drawn),i,i,i,i,i,/,/,/
